Results taken from ChEMBL document CHEMBL2331552, “Identification of RO4597014, a Glucokinase Activator Studied in the Clinic for the Treatment of Type 2 Diabetes” (ACS Med Chem Lett, 2013).
In brackets after ≈: the same amount, converted by molar mass.

Columns and labels:
[1] = target: T1, Hexokinase-4 (Homo sapiens) (UniProt P35557); assay: Activation of glucokinase (unknown origin) using glucose as substrate assessed as stimulation concentration required to achieve 150% activity relative to control
T1 sequence (whole entry): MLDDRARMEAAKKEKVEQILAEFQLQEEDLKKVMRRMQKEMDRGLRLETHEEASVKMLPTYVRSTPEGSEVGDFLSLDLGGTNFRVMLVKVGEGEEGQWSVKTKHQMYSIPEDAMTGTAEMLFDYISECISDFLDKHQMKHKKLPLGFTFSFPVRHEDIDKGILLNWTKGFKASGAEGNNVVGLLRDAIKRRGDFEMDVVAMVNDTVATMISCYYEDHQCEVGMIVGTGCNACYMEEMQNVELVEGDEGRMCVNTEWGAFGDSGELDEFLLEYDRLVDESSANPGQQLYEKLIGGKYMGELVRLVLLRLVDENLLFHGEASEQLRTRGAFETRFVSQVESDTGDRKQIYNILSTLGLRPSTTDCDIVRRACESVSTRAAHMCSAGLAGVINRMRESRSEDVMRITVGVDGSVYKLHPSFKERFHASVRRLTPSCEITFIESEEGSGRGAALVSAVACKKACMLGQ
Outline: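 Read-out is the compound concentration giving GK activity 150% of control (SC1.5). Values are means of at least three independent assays. Assay CV averaged 15%.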

[2] = target: hERG (KCNH2) (Homo sapiens, UniProt Q12809); assay: Inhibition of human ERG channel at 10 uM by patch clamp method
hERG (KCNH2), sequence (Q12809 whole entry): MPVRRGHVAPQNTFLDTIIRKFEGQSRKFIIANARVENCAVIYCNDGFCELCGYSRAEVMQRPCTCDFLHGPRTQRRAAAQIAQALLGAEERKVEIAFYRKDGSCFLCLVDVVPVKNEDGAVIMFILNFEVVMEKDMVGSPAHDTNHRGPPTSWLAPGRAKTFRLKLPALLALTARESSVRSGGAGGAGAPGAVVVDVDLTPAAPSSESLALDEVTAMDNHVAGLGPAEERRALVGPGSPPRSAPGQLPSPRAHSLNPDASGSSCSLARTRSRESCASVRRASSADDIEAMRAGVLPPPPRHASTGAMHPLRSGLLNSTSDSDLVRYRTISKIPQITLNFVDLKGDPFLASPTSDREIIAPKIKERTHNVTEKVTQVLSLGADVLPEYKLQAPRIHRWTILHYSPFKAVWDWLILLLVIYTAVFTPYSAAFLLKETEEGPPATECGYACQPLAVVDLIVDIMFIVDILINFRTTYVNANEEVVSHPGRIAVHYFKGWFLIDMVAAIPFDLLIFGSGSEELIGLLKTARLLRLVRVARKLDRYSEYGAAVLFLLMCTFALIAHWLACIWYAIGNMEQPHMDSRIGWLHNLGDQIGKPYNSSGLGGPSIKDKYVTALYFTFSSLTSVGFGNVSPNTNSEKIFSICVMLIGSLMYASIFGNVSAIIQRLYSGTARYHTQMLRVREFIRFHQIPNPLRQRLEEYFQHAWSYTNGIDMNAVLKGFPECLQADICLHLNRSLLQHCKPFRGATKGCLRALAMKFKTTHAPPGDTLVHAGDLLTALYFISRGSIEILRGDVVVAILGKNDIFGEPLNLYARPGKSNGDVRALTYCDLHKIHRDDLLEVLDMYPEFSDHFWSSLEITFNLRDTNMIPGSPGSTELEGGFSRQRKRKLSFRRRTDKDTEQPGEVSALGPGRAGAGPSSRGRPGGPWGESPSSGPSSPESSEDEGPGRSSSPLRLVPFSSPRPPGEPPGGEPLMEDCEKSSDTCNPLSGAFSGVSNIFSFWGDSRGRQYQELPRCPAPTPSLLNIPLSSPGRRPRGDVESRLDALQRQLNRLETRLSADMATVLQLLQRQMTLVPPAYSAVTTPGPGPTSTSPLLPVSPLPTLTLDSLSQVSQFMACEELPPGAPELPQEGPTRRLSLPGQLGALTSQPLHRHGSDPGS

[3] = system: Mus musculus; assay: Antidiabetic activity in C57Bl/6J mouse assessed as change in blood glucose level at 50 mg/kg, po after 4 hrs relative to vehicle-treated control; type: functional
Outline: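 C57Bl/6J mice, 2 months old, n = 6 per group, fasted 2 h, received 50 mg/kg orally or vehicle. Blood was sampled at 2, 4, 6 and 8 h after dosing. The recorded value is % blood glucose change versus vehicle at 4 h.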

[4] = AUC (0 to infinity) in dog at 30 mg/kg, po; type: ADME, organism-based, Canis lupus familiaris; design: time infinity, dose 30 mg/kg, route oral; conditions: plasma
[5] = Lipophilicity, log D of the compound at pH 7.4; type: physicochemical; conditions: buffer
[6] = AUC (0 to infinity) in dog at 10 mg/kg, iv; type: ADME, organism-based, Canis lupus familiaris; design: time infinity, dose 10 mg/kg, route intravenous; conditions: plasma
[7] = Volume of distribution at steady state in C57Bl/6J mouse at 10 mg/kg, iv; type: ADME, organism-based; design: dose 10 mg/kg, route intravenous; conditions: in vivo, read-out: Vdss
[8] = target: Voltage-gated inwardly rectifying potassium channel KCNH2 (Homo sapiens, UniProt Q12809); assay: Inhibition of human ERG channel
Voltage-gated inwardly rectifying potassium channel KCNH2, sequence (Q12809 whole entry): as above
Outline: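 hERG potassium channel current was measured by patch clamp at varied concentrations. IC50 was taken from the concentration-dependent inhibition.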

[9] = Volume of distribution at steady state in dog at 10 mg/kg, iv; type: ADME, organism-based, Canis lupus familiaris; design: dose 10 mg/kg, route intravenous; conditions: in vivo, read-out: Vdss
[10] = Solubility of the compound at pH 7.4; type: physicochemical; conditions: buffer
[11] = Oral bioavailability in C57Bl/6J mouse at 30 mg/kg; type: ADME, organism-based; conditions: in vivo
[12] = AUC (0 to infinity) in C57Bl/6J mouse at 30 mg/kg, po; type: ADME, organism-based; design: time infinity, dose 30 mg/kg, route oral; conditions: plasma
[13] = system: Mus musculus; assay: Antidiabetic activity in diet induced obese C57Bl/6J mouse assessed as reduction in blood glucose level at 15 mg/kg, po after 2 to 4 hrs; type: functional; design: scale not given: the % may be the effect or the level left
Outline: (§1)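 Diet-induced obese C57Bl/6J mice were used: 6 months old, on high-fat diet for 4 months, n = 9 per dose. Oral doses were 7.5, 15 and 30 mg/kg. Basal blood glucose lowering was read at 2 and 4 h post-dose.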

[14] = AUC (0 to infinity) in C57Bl/6J mouse at 10 mg/kg, iv; type: ADME, organism-based; design: time infinity, dose 10 mg/kg, route intravenous; conditions: plasma
[15] = Dissociation constant, pKa of the compound; type: physicochemical
[16] = Fraction unbound in human plasma; type: ADME, cell-free
[17] = Clearance in dog at 10 mg/kg, iv; type: ADME, organism-based, Canis lupus familiaris; design: dose 10 mg/kg, route intravenous; conditions: in vivo
[18] = Cmax in dog at 30 mg/kg, po; type: ADME, organism-based, Canis lupus familiaris; design: dose 30 mg/kg, route oral; conditions: in vivo
[19] = target: T1, Hexokinase-4 (Homo sapiens); assay: Activation of human recombinant glucokinase using glucose as substrate
Outline: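 Recombinant human GK was run across a range of glucose concentrations with varied activator levels. Vmax and the glucose SC0.5 (concentration reaching half Vmax) were derived.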

[20] = system: Mus musculus; assay: Antidiabetic activity in po dosed diet induced obese C57Bl/6J mouse assessed as reduction in blood glucose level after 2 to 4 hrs; type: functional; outline: as §1
[21] = system: Liver microsomes; assay: Covalent binding to human liver microsomes after 30 mins in presence of NADPH per mg of protein; type: ADME, Microsome; conditions: 0.5 h
Outline: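 Covalent binding to human liver microsomes was measured with NADPH over 30 min. It is expressed per mg protein.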

[22] = Cmax in C57Bl/6J mouse at 30 mg/kg, po; type: ADME, organism-based; design: dose 30 mg/kg, route oral; conditions: in vivo
[23] = Tmax in dog at 30 mg/kg, po; type: ADME, organism-based, Canis lupus familiaris; design: dose 30 mg/kg, route oral; conditions: in vivo
[24] = Oral bioavailability in dog at 30 mg/kg; type: ADME, organism-based, Canis lupus familiaris; conditions: in vivo
[25] = Clearance in C57Bl/6J mouse at 10 mg/kg, iv; type: ADME, organism-based; design: dose 10 mg/kg, route intravenous; conditions: in vivo
[26] = Inhibition of cytochrome P450 (unknown origin); type: ADME, Homo sapiens
Outline: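 IC50 was measured against 7 CYP isoforms.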

[27] = system: Mus musculus; assay: Antidiabetic activity in diet induced obese C57Bl/6J mouse assessed as reduction in blood glucose level at 30 mg/kg, po after 2 to 4 hrs; type: functional; design: scale not given: the % may be the effect or the level left; outline: as §1
[28] = Metabolic stability in human hepatocytes after 3 hrs by LC-MS/MS analysis; type: ADME, cell-based, Hepatocyte; conditions: read-out: Stability
[29] = Tmax in C57Bl/6J mouse at 30 mg/kg, po; type: ADME, organism-based; design: dose 30 mg/kg, route oral; conditions: in vivo
[30] = Apparent permeability of the compound across human Caco2 cells; type: ADME, cell-based; conditions: Caco-2
[31] = system: Mus musculus; assay: Antidiabetic activity in po dosed diet induced obese C57Bl/6J mouse assessed as lowering blood glucose level; type: functional, organism-based
Outline: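 Diet-induced obese C57Bl/6J mice were used: 6 months old, 4 months on high-fat diet, n = 9 per dose. Oral doses were 7.5, 15 and 30 mg/kg, with glucose followed at 2 and 4 h post-dose. The dose giving 25% glucose lowering (ED25) was reported.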

COc1cc(C(CC2CCCC2)C(=O)Nc2cnccn2)ccc1S(C)(=O)=O (stereo not given)
Activity [1]: 1.9 µM | inhibition at 10 µM [2]: 36%

CS(=O)(=O)c1ccc([C@@H](CC2CCCC2)C(=O)Nc2cnc(OC[C@H](O)CO)cn2)cc1Cl
Activity [1]: 0.19 µM | Activity [3]: -38%

CC(C)(O)[C@@H](O)c1cnc(NC(=O)[C@H](CC2CCCC2)c2ccc(S(C)(=O)=O)c(Cl)c2)cn1
Activity [1]: 0.31 µM | Activity [3]: -44%

COCC#Cc1cnc(NC(=O)[C@H](CC2CCCC2)c2ccc(S(C)(=O)=O)c(Cl)c2)cn1
Activity [1]: 0.14 µM | inhibition at 10 µM [2]: 53% | Activity [3]: -49%

CS(=O)(=O)c1ccc([C@@H](CC2CCCC2)C(=O)Nc2cnc(OC[C@@H](O)CO)cn2)cc1Cl
Activity [1]: 0.3 µM | Activity [3]: -29%

CC(C)(O)C#Cc1cnc(NC(=O)[C@H](CC2CCCC2)c2ccc(S(C)(=O)=O)c(Cl)c2)cn1
Activity [1]: 0.056 µM | Activity [3]: -48%

CS(=O)(=O)c1ccc([C@@H](CC2CCCC2)C(=O)Nc2cnc(/C(N)=N\O)cn2)cc1Cl
Activity [1]: 0.037 µM | inhibition at 10 µM [2]: 50% | Activity [3]: -53%

CS(=O)(=O)c1ccc([C@@H](CC2CCCC2)C(=O)Nc2cnc(CCC3(O)CCOCC3)cn2)cc1Cl
Activity [1]: 0.13 µM | inhibition at 10 µM [2]: 40% | Activity [3]: -43%

CS(=O)(=O)c1ccc([C@@H](CC2CCCC2)C(=O)Nc2cnccn2)cc1Cl
Activity [1]: 0.11 µM | Activity [3]: -53%

CS(=O)(=O)c1ccc(C(CC2CCOCC2)C(=O)Nc2cnccn2)cc1Cl (stereo not given)
Activity [1]: 1.4 µM | inhibition at 10 µM [2]: 8.1% | Activity [3]: -5.6%

CS(=O)(=O)c1ccc([C@@H](CC2CCCC2)C(=O)Nc2cnc(C#CC3(O)CCOCC3)cn2)cc1Cl
Activity [1]: 0.075 µM | Activity [3]: -45%

CS(=O)(=O)Cc1cnc(NC(=O)[C@H](CC2CCCC2)c2ccc(S(C)(=O)=O)c(Cl)c2)cn1
Activity [1]: 0.26 µM | Activity [3]: -39%

C/C(=N/O)c1cnc(NC(=O)[C@H](CC2CCCC2)c2ccc(S(C)(=O)=O)c(Cl)c2)cn1
Activity [1]: 0.059 µM | inhibition at 10 µM [2]: 73% | Activity [3]: -43%

CS(=O)(=O)c1ccc([C@@H](CC2CCCC2)C(=O)Nc2cnc(C#CCO)cn2)cc1Cl
Activity [1]: 0.022 µM | inhibition at 10 µM [2]: 46% | Activity [3]: -46%

C[S+]([O-])c1cnc(NC(=O)[C@H](CC2CCCC2)c2ccc(S(C)(=O)=O)c(Cl)c2)cn1 (stereo not given in full)
Activity [1]: 0.4 µM | inhibition at 10 µM [2]: 27% | Activity [3]: -26%

CS(=O)(=O)c1ccc([C@@H](CC2CCCC2)C(=O)Nc2cnc(C(=O)NO)cn2)cc1Cl
Activity [1]: 0.41 µM | inhibition at 10 µM [2]: 37% | Activity [3]: -14%

CS(=O)(=O)c1ccc(C(CC2CCOC2)C(=O)Nc2cnccn2)cc1Cl (stereo not given)
Activity [1]: 3.6 µM

CSc1cnc(NC(=O)[C@H](CC2CCCC2)c2ccc(S(C)(=O)=O)c(Cl)c2)cn1
Activity [1]: 0.054 µM | Activity [3]: -26%

CS(=O)(=O)c1ccc([C@@H](CC2CCCC2)C(=O)Nc2cnc([C@@H](O)CO)cn2)cc1Cl
Activity [1]: 1.1 µM | inhibition at 10 µM [2]: 21% | Activity [3]: -35%

CN(C)CC#Cc1cnc(NC(=O)[C@H](CC2CCCC2)c2ccc(S(C)(=O)=O)c(Cl)c2)cn1
Activity [1]: 0.11 µM | inhibition at 10 µM [2]: 86% | Activity [3]: -46%

CS(=O)(=O)c1ccc([C@@H](CC2CCCC2)C(=O)Nc2cnc([C@H](O)CO)cn2)cc1Cl
Activity [1]: 0.26 µM | AUC(0-inf) [4]: 54500 ng·h/mL | logD [5]: 2.7 | AUC(0-inf) [6]: 21600 ng·h/mL | Vd [7]: 1.44 L/kg | IC50 [8]: 70 µM | Vd [9]: 1.69 L/kg | inhibition at 10 µM [2]: 22% | solubility [10]: 170 µg/mL (≈ 363 µM) | bioavailability [11]: 50.3% | AUC(0-inf) [12]: 12100 ng·h/mL | Activity [13]: 32% | AUC(0-inf) [14]: 8010 ng·h/mL | pKa [15]: 11.4 | fraction unbound [16]: 0.1 | clearance [17]: 8 mL/min/kg | Cmax [18]: 3790 ng/mL | Activity [19]: Dose-dependent effect | Activity [3]: -44% | ED25 [20]: 10 mg/kg | Activity [21]: 33 pmol | Cmax [22]: 1310 ng/mL | Tmax [23]: 7.3 h | bioavailability [24]: 84% | clearance [25]: 20.8 mL/min/kg | IC50 [26]: > 30 µM | Activity [27]: 45% | remaining at 3 h [28]: 95% | Tmax [29]: 4 h | Papp [30]: 3.36 ×10⁻⁶ cm/s | Activity [31]: Dose-dependent effect
